Consider one compound from PMC3382646 (Journal of Computer-Aided Molecular Design, 2011).

This test has as its target T1, Bovine pancreatic trypsin (Bos taurus, UniProt P00760).
T1 sequence (P00760 24-246): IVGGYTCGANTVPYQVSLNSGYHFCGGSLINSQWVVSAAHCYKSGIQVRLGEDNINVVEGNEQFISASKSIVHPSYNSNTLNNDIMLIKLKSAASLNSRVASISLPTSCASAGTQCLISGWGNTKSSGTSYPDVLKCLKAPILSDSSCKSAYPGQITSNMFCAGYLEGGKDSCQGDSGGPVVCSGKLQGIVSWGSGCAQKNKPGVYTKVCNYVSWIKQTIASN
In words: X-ray crystallography of fragments soaked into trypsin crystals. The following applies: two-step soak, 24-48 h each, crystals in P212121, pH 5.8. The essentials:
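Crystals soaked in DMSO-derived fragment/cryoprotectant mix, then transferred to fresh mix. At least two crystals per soak, liquid-nitrogen cooled; synchrotron, 181 × 1° frames, 1–3 s. Automated processing, ligand placed in active-site density, manual rebuilding.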

Turning to `NCc1cccc(N2CCCC2)c1` [CC 38513], the Soaked fragment density entry was “Yes”.
